# Data reported in ChEMBL document CHEMBL5724801, “EUbOPEN Chemogenomics Library - Multiplex” (2024).
# “And” between values parts separate entries of the source, which are not always exact repeats. Identical values can stand only once.
# System: HEK-293T
# Assay: Multiplex assay against HEK293T
# Assay type: toxicity, cell-based
# Conditions: human
# Outline: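 Hoechst33342, BioTracker Green Microtubule Cytoskeleton Dye, MitoTracker Red and Annexin V Alexa Fluor 680 were added to live cells at seeding, and imaging on a CQ1 microscope at 37°C and 5% CO2 followed compound addition. Gating by CellPathfinder machine learning separated cells into Hoechst high-intensity objects or normal cells, then normal cells into healthy, pyknosed or fragmented nuclei, then pyknosed cells into mitotic or apoptotic. Per cents of healthy-nucleus cells are reported for the tubulin, mitochondrial-mass and membrane-permeability phenotypes.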
# [1] = 12 h, 1 µM, compound concentration 1 uM
# [2] = 12 h, 10 µM, compound concentration 10 uM
# [3] = 24 h, 1 µM, compound concentration 1 uM
# [4] = 24 h, 10 µM, compound concentration 10 uM
# [5] = 48 h, 1 µM, compound concentration 1 uM
# [6] = 48 h, 10 µM, compound concentration 10 uM
structure (smiles),measurement,setting,value
Cc1cc(C)c(NC(=O)C2CC3CCC2C3)c(C)c1 (centres undefined),Population Apoptotic (%),[1],10.42% and 11.4%
same,Population Fragmented Nuclei (%),[1],4.2% and 7.23%
same,Population Healthy Nuclei (%),[1],55.46% and 24.1%
same,Population Hoechst High Intensity Objects (%),[1],0.83% and 0%
same,Population Membrane Permeable-Phenotype (%),[1],0.51% and 2.5%
same,Population Mitochondria Different-Phenotype (%),[1],38.89% and 22.5%
same,Population Mitotic Cells (%),[1],89.58% and 88.6%
same,Population Normal (%),[1],99.17% and 100%
same,Population Pyknosed Nuclei (%),[1],40.34% and 68.67%
same,Total Cell Count,[1],360 and 166
same,Population Apoptotic (%),[2],15.2%
same,Population Fragmented Nuclei (%),[2],3.72% and 4.14%
same,Population Healthy Nuclei (%),[2],44.63% and 21.89%
same,Population Hoechst High Intensity Objects (%),[2],0.82% and 0%
same,Population Membrane Permeable-Phenotype (%),[2],0.93% and 2.7%
same,Population Mitochondria Different-Phenotype (%),[2],32.41% and 16.22%
same,Population Mitotic Cells (%),[2],84.8%
same,Population Normal (%),[2],99.18% and 100%
same,Population Pyknosed Nuclei (%),[2],51.65% and 73.96%
same,Total Cell Count,[2],244 and 169
same,Population Apoptotic (%),[3],14.08% and 10%
same,Population Fragmented Nuclei (%),[3],1.7% and 6.43%
same,Population Healthy Nuclei (%),[3],74.19% and 29.24%
same,Population Hoechst High Intensity Objects (%),[3],0%
same,Population Membrane Permeable-Phenotype (%),[3],1.6% and 0%
same,Population Mitotic Cells (%),[3],85.92% and 90%
same,Population Normal (%),[3],100%
same,Population Pyknosed Nuclei (%),[3],24.11% and 64.33%
same,Population Tubulin-Different-Phenotype (%),[3],17.39% and 0%
same,Population Apoptotic (%),[4],17.76% and 15.52%
same,Population Fragmented Nuclei (%),[4],1.69% and 2.58%
same,Population Healthy Nuclei (%),[4],72.53% and 37.63%
same,Population Hoechst High Intensity Objects (%),[4],0%
same,Population Membrane Permeable-Phenotype (%),[4],0.33% and 1.37%
same,Population Mitochondria Different-Phenotype (%),[4],17.61% and 20.55%
same,Population Mitotic Cells (%),[4],82.24% and 84.48%
same,Population Normal (%),[4],100%
same,Population Pyknosed Nuclei (%),[4],25.78% and 59.79%
same,Population Tubulin-Different-Phenotype (%),[4],14.95% and 10.96%
same,Total Cell Count,[4],415 and 194
same,Population Apoptotic (%),[5],8.16% and 13.89%
same,Population Fragmented Nuclei (%),[5],2.91% and 1.03%
same,Population Healthy Nuclei (%),[5],86.66% and 62.05%
same,Population Hoechst High Intensity Objects (%),[5],0% and 1.52%
same,Population Membrane Permeable-Phenotype (%),[5],4.67% and 2.48%
same,Population Mitochondria Different-Phenotype (%),[5],12.37% and 24.79%
same,Population Mitotic Cells (%),[5],91.84% and 86.11%
same,Population Normal (%),[5],100% and 98.48%
same,Population Apoptotic (%),[6],9.24% and 23.08%
same,Population Fragmented Nuclei (%),[6],2.94% and 2.43%
same,Population Healthy Nuclei (%),[6],84.08% and 71.26%
same,Population Hoechst High Intensity Objects (%),[6],0%
same,Population Membrane Permeable-Phenotype (%),[6],4.15% and 3.98%
same,Population Mitochondria Different-Phenotype (%),[6],20.62% and 28.98%
same,Population Mitotic Cells (%),[6],90.76% and 76.92%
same,Population Normal (%),[6],100%
same,Population Pyknosed Nuclei (%),[6],12.98% and 26.32%
CC(C)CNc1nc(N2CCN(CC3CCCOC3)CC2)ncc1C(=O)NCc1ccccc1 (centres undefined),Population Apoptotic (%),[1],11.7% and 11.21%
same,Population Fragmented Nuclei (%),[1],1.89% and 4.9%
same,Population Hoechst High Intensity Objects (%),[1],0.31% and 0%
same,Population Membrane Permeable-Phenotype (%),[1],0%
same,Population Mitotic Cells (%),[1],88.3% and 88.79%
same,Population Normal (%),[1],99.69% and 100%
same,Population Pyknosed Nuclei (%),[1],53.94% and 81.12%
same,Population Tubulin-Different-Phenotype (%),[1],13.57% and 25%
same,Total Cell Count,[1],318 and 143
same,Population Apoptotic (%),[2],30.6% and 27.73%
same,Population Fragmented Nuclei (%),[2],4.29% and 5.11%
same,Population Hoechst High Intensity Objects (%),[2],1.06% and 0%
same,Population Membrane Permeable-Phenotype (%),[2],0%
same,Population Mitochondria Different-Phenotype (%),[2],23.53% and 63.64%
same,Population Mitotic Cells (%),[2],69.4% and 72.27%
same,Population Normal (%),[2],98.94% and 100%
same,Population Pyknosed Nuclei (%),[2],65.36% and 86.86%
same,Population Tubulin-Different-Phenotype (%),[2],85.88% and 81.82%
same,Total Cell Count,[2],283 and 137
same,Population Apoptotic (%),[3],21.51% and 22.81%
same,Population Fragmented Nuclei (%),[3],1.41% and 5.26%
same,Population Hoechst High Intensity Objects (%),[3],0.2% and 0%
same,Population Membrane Permeable-Phenotype (%),[3],1.89% and 0%
same,Population Mitochondria Different-Phenotype (%),[3],30.6% and 36.67%
same,Population Mitotic Cells (%),[3],78.49% and 77.19%
same,Population Normal (%),[3],99.8% and 100%
same,Population Pyknosed Nuclei (%),[3],34.68% and 75%
same,Population Tubulin-Different-Phenotype (%),[3],28.71% and 13.33%
same,Population Apoptotic (%),[4],59.41% and 71.68%
same,Population Fragmented Nuclei (%),[4],4.91% and 5.67%
same,Population Hoechst High Intensity Objects (%),[4],0.61% and 0%
same,Population Membrane Permeable-Phenotype (%),[4],0%
same,Population Mitochondria Different-Phenotype (%),[4],72.86% and 75%
same,Population Mitotic Cells (%),[4],40.59% and 28.32%
same,Population Normal (%),[4],99.39% and 100%
same,Population Pyknosed Nuclei (%),[4],52.15% and 80.14%
same,Population Tubulin-Different-Phenotype (%),[4],90.71% and 75%
same,Total Cell Count,[4],328 and 141
same,Population Apoptotic (%),[5],7.95% and 20.65%
same,Population Fragmented Nuclei (%),[5],1.03% and 6.84%
same,Population Healthy Nuclei (%),[5],83.45% and 44.74%
same,Population Hoechst High Intensity Objects (%),[5],0%
same,Population Membrane Permeable-Phenotype (%),[5],2.71% and 1.18%
same,Population Mitochondria Different-Phenotype (%),[5],49.88% and 61.18%
same,Population Mitotic Cells (%),[5],92.05% and 79.35%
same,Population Normal (%),[5],100%
same,Population Apoptotic (%),[6],64.8% and 78.16%
same,Population Fragmented Nuclei (%),[6],2.93% and 2.01%
same,Population Healthy Nuclei (%),[6],60.41% and 39.6%
same,Population Hoechst High Intensity Objects (%),[6],0.87% and 1.32%
same,Population Membrane Permeable-Phenotype (%),[6],0.97% and 3.39%
same,Population Mitochondria Different-Phenotype (%),[6],96.6% and 88.14%
same,Population Mitotic Cells (%),[6],35.2% and 21.84%
same,Population Normal (%),[6],99.13% and 98.68%
same,Population Pyknosed Nuclei (%),[6],36.66% and 58.39%
same,Population Tubulin-Different-Phenotype (%),[6],73.3% and 91.53%
same,Total Cell Count,[6],344 and 151
